Structures can show the parent of a compound that is named as a salt. The source made the active and inactive calls.
What was measured:
Mus musculus [1] = experiment: Dopaminergic activity in albino mouse assessed as stereotyped behavior characterized by sniffing and biting at up to 10 mg/kg, sc; format: functional, organism-based; set-up: dose 10 mg/kg
How it was run: (§1)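 Male albino mice (20–25 g, N = 10) were dosed sc in water containing 0.1% sodium metabisulfite and scored for stereotyped sniffing and biting. Dose range runs from the threshold dose to the dose giving maximal response, in mg/kg sc.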

Rattus norvegicus [2] = experiment: Dopaminergic activity in Sprague-Dawley rat assessed as stereotyped behavior characterized by continous sniffing up to 12.5 to 50 ug administered into nucleus accumbens; format: functional, organism-based
How it was run: (§2)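 Male Sprague-Dawley rats (250 ± 26 g) had guide cannulae implanted for bilateral injection into caudate-putamen and nucleus accumbens, and were used 10–14 days later. Nialamide 100 mg/kg ip was given 2 h before. Drug in N2-bubbled water (minimal DMF if needed), 1–2 µL over 60 s. Hyperactivity was read as photocell counts/5 min, stereotypy was scored, and cannula sites were checked histologically.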

Rattus norvegicus [3] = experiment: Dopaminergic activity in Sprague-Dawley rat assessed as hyperactivity up to 6.25 to 50 ug administered into nucleus accumbens; format: functional, organism-based; how it was run: as §2
Rattus norvegicus [4] = experiment: Dopaminergic activity in Sprague-Dawley rat assessed as stereotyped behavior characterized by continous sniffing up to 25 ug administered into caudate-putamen; format: functional, organism-based; how it was run: as §2
Rattus norvegicus [5] = experiment: Dopaminergic activity in Sprague-Dawley rat assessed as stereotyped behavior characterized by sniffing and biting at up to 10 mg/kg, sc; format: functional, organism-based; set-up: dose 10 mg/kg
How it was run: (§3)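 Male Sprague-Dawley rats, groups of 10, were dosed sc in distilled water with 0.1% sodium metabisulfite, with solvent controls. Stereotyped sniffing and biting were scored as for intracerebral tests at 21 ± 2 °C between 08:00 and 18:00 h. Dose range runs from the threshold dose to the dose giving maximal response, in mg/kg sc.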

Rattus norvegicus [6] = experiment: Dopaminergic activity in Sprague-Dawley rat assessed as stereotypic behavior administered into caudate-putamen measured up to 25 ug from 5 to 15 mins to persisted up to 3 hrs; format: functional, organism-based; how it was run: as §2
Mus musculus [7] = experiment: Dopaminergic activity in albino mouse assessed as induction of climbing behavior up to 10 mg/kg, sc; format: functional, organism-based; set-up: dose 10 mg/kg
How it was run: (§4)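 Male albino mice (20–25 g, N = 10) were dosed sc in water with 0.1% sodium metabisulfite and placed in wire-mesh-lined cages. A mouse counted as climbing when holding the wire with all four paws. Measures: climbing index (% time climbing in the 30 min after the first climb) and maximum single-climb time. Doses run from threshold to maximal response.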

Rattus norvegicus [8] = experiment: Dopaminergic activity in Sprague-Dawley rat assessed as hyperactivity behavior administered into nucleus caudate-putamen measured up to 25 ug from 30 to 45 mins to persisted up to 3 hrs; format: functional, organism-based; how it was run: as §2
Mus musculus [9] = experiment: Dopaminergic activity in albino mouse assessed as induction of ipsilateral circling behavior up to 10 mg/kg, sc; format: functional, organism-based; set-up: dose 10 mg/kg
How it was run: (§5)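 Male albino mice (30–35 g) received a unilateral caudate-putamen electrolesion (1.5 mA, 15 s) and 14 days of recovery. Only mice circling ≥7 ipsilateral revolutions/2 min after apomorphine HCl 1.0 mg/kg sc were kept, with a further 7 days of recovery. After sc dosing, complete revolutions in one direction were counted manually. Lesion sites were verified afterwards.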

Rattus norvegicus [10] = experiment: Dopaminergic activity in Sprague-Dawley rat assessed as hyperactivity up to 25 ug administered into caudate-putamen; format: functional, organism-based; how it was run: as §2
Mus musculus [11] = experiment: Dopaminergic activity in sc dosed albino mouse assessed as induction of ipsilateral circling behavior; format: functional, organism-based; how it was run: as §5
Rattus norvegicus [12] = experiment: Dopaminergic activity in Sprague-Dawley rat assessed as stereotypic behavior administered into caudate-putamen measured up to 25 ug from 5 to 15 mins to persisted up to 5 to 6 hrs; format: functional, organism-based; how it was run: as §2
Mus musculus [13] = experiment: Dopaminergic activity in albino mouse assessed as induction of ipsilateral circling behavior at 0.5 to 2 mg/kg, sc; format: functional, organism-based; how it was run: as §5
Rattus norvegicus [14] = experiment: Dopaminergic activity in Sprague-Dawley rat assessed as hyperactivity behavior administered into nucleus caudate-putamen measured up to 25 ug from 30 to 45 mins to persisted up to 5 to 6 hrs; format: functional, organism-based; how it was run: as §2
Mus musculus [15] = experiment: Dopaminergic activity in albino mouse assessed as stereotyped behavior characterized by sniffing and biting at 1 to 2 mg/kg, sc; format: functional, organism-based; how it was run: as §1
[16] = Induction of pecking activity in pigeons assessed as counts for 1 hr relative to apomorphine; format: functional, Columbidae
How it was run: (§6)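 Pigeons were dosed im, with doses spaced at 0.3 log intervals, and pecks were counted over 1 h. Pecking after 1.63 µmol apomorphine hydrochloride was taken as the 100% response.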

Mus musculus [17] = experiment: Dopaminergic activity in albino mouse assessed as induction of ipsilateral circling behavior at 0.5 to 2 mg/kg, sc after 120 mins; format: functional, organism-based; how it was run: as §5
Felis catus = experiment: Inhibition of electrical-stimulation of postganglionic cardioaccelerator nerve in iv dosed cat; format: functional; settings: read-out: ID50 (the source's name)
How it was run: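 Cats were anaesthetised with sodium pentobarbital 30 mg/kg and ventilated. The right postganglionic cardioaccelerator nerves were stimulated with bipolar electrodes (2 Hz, 5 ms pulses, supramaximal voltage, 20–30 s trains), and heart rate was read by cardiotachometer. Doses were spaced at 0.48 log intervals, and the dose inhibiting positive chronotropic responses by 50% was calculated.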

Mus musculus [18] = experiment: Dopaminergic activity in albino mouse assessed as induction of climbing behavior at 0.025 to 1 mg/kg, sc after 120 mins; format: functional, organism-based; how it was run: as §4
Canis familiaris [19] = experiment: Emetic activity in sc dosed dogs assessed as frequency of vomiting for 1 hr relative to apomorphine; format: functional, Canis lupus familiaris
Rattus norvegicus [20] = experiment: Dopaminergic activity in Sprague-Dawley rat assessed as biting behavior up to 50 ug administered into nucleus accumbens; format: functional, organism-based; how it was run: as §2
Rattus norvegicus [21] = experiment: Dopaminergic activity in Sprague-Dawley rat assessed as stereotyped behavior characterized by sniffing and biting at 0.025 to 0.05 mg/kg, sc; format: functional, organism-based; how it was run: as §3
Mus musculus [22] = experiment: Dopaminergic activity in albino mouse assessed as induction of climbing behavior at 0.025 to 1 mg/kg, sc; format: functional, organism-based; how it was run: as §4
Rattus norvegicus [23] = experiment: Dopaminergic activity in Sprague-Dawley rat assessed as stereotyped behavior characterized by sniffing and biting at 0.5 to 2 mg/kg, sc; format: functional, organism-based
How it was run: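 Male Sprague-Dawley rats in groups of 10 received agents sc, dissolved in distilled water containing 0.1% sodium metabisulfite, and were scored for stereotyped sniffing and biting. Testing ran 08:00-18:00 h in sound-proofed rooms at 21 ± 2 °C. The reported range runs from the threshold dose to the dose producing the maximum attainable response, in mg/kg sc.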

Mus musculus [24] = experiment: Dopaminergic activity in albino mouse assessed as induction of climbing behavior at 0.5 to 1.5 mg/kg, sc; format: functional, organism-based
How it was run: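 Male albino mice (20-25 g, N = 10) received agents sc in water with 0.1% sodium metabisulfite. They were placed in perspex cages lined with wire mesh and counted as climbing when holding the wire with all four paws. Read-outs were climbing index (% time climbing in the 30 min after the first climb) and maximum single-climb time. Range given is threshold to maximal dose.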

Mus musculus [25] = experiment: Dopaminergic activity in albino mouse assessed as induction of ipsilateral circling behavior at 0.25 to 1 mg/kg, sc; format: functional, organism-based
How it was run: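 Mice received a unilateral caudate-putamen electrolesion (1.5 mA, 15 s). After 14 days they were screened with apomorphine HCl 1.0 mg/kg sc, and animals circling ≥7 ipsilateral revolutions/2 min were kept. After 7 days' recovery, agents were given sc and complete one-direction revolutions were counted manually. Lesion sites were verified histologically. Range given is threshold to maximal dose.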

Mus musculus [26] = experiment: Dopaminergic activity in albino mouse assessed as stereotyped behavior characterized by sniffing and biting at 1.5 to 4 mg/kg, sc; format: functional, organism-based
Mus musculus [27] = experiment: Dopaminergic activity in albino mouse assessed as induction of climbing behavior at 0.5 mg/kg, sc up to 30 mins; format: functional; settings: route subcutaneous; how it was run: as §4
Mus musculus [28] = experiment: Dopaminergic activity in albino mouse assessed as induction of ipsilateral circling behavior at 0.05 to 0.5 mg/kg, sc; format: functional, organism-based; how it was run: as §5
Mus musculus [29] = experiment: Dopaminergic activity in albino mouse assessed as stereotyped behavior characterized by sniffing and biting at 0.05 to 1 mg/kg, sc; format: functional, organism-based; how it was run: as §1
Mus musculus [30] = experiment: Dopaminergic activity in albino mouse assessed as induction of climbing behavior at 0.1 to 0.5 mg/kg, sc after 120 mins; format: functional, organism-based; how it was run: as §4
Rattus norvegicus [31] = experiment: Dopaminergic activity in Sprague-Dawley rat assessed as locomotor and stereotypic behavior administered into nucleus accumbens measured up to 25 ug from 5 to 15 mins to persisted up to 5 to 6 hrs; format: functional, organism-based; how it was run: as §2
Mus musculus [32] = experiment: Dopaminergic activity in albino mouse assessed as induction of ipsilateral circling behavior at 0.05 to 0.5 mg/kg, sc after 120 mins; format: functional, organism-based; how it was run: as §5
Mus musculus [33] = experiment: Dopaminergic activity in albino mouse assessed as induction of climbing behavior at 0.1 to 0.5 mg/kg, sc; format: functional, organism-based; how it was run: as §4
Rattus norvegicus [34] = experiment: Dopaminergic activity in Sprague-Dawley rat assessed as stereotyped behavior characterized by periodic biting associated with sniffing administered into nucleus accumbens; format: functional, organism-based; how it was run: as §2
Rattus norvegicus [35] = experiment: Dopaminergic activity in Sprague-Dawley rat assessed as stereotyped behavior characterized by sniffing and biting at 1 to 10 mg/kg, sc; format: functional, organism-based; how it was run: as §3
Canis familiaris [36] = experiment: Emetic activity in sc dosed dogs assessed as frequency of vomiting for 1 hr; format: functional; settings: Canis lupus familiaris
How it was run: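 At least five dogs per compound were dosed sc, with doses spaced at 0.3 log intervals. Vomiting frequency was recorded over 1 h.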

[37] = Induction of pecking activity in pigeons assessed as counts for 1 hr; format: functional; settings: Columbidae; how it was run: as §6

Row | Compound | Activity (Mus musculus [1]) | Activity (Rattus norvegicus [2]) | Activity (Rattus norvegicus [3]) | Activity (Rattus norvegicus [4]) | Activity (Rattus norvegicus [5]) | Activity (Rattus norvegicus [6]) | Activity (Mus musculus [7]) | Activity (Rattus norvegicus [8]) | Activity (Mus musculus [9]) | Activity (Rattus norvegicus [10]) | Activity (Rattus norvegicus [12]) | Activity (Rattus norvegicus [14]) | ED50 (Felis catus) [µmol/kg] | fold change (FC) (Canis familiaris [19]) | further results
1 | CCCN1CCC[C@@H]2c3ccc(O)c(O)c3CC[C@@H]21 (relative stereo) | inactive | inactive | inactive | inactive | inactive | Active | inactive | Active | inactive | inactive |  |  |  |  | 
2 | CCN1CCC[C@@H]2c3ccc(O)c(O)c3CC[C@H]21 (relative stereo) |  |  | inactive | Active |  |  |  |  |  | Active | Active | Active | 0.0005 | 4.9 | Activity (Mus musculus [11]): Dose-dependent effect; Activity (Mus musculus [13]): Active; Activity (Mus musculus [15]): Active; fold change (FC) [16]: 0.39; Activity (Mus musculus [17]): Active; Activity (Mus musculus [18]): Active; Activity (Rattus norvegicus [20]): Active; Activity (Rattus norvegicus [21]): Active; Activity (Mus musculus [22]): Active
3 | CN1CCc2cccc3c2[C@H]1Cc1ccc(O)c(O)c1-3 |  |  |  |  |  |  |  |  |  |  |  |  |  |  | Activity (Rattus norvegicus [23]): Active; Activity (Mus musculus [24]): Active; Activity (Mus musculus [25]): Active; Activity (Mus musculus [26]): Active
4 | CCCN1CCC[C@@H]2c3ccc(O)c(O)c3CC[C@H]21 (relative stereo) |  |  | Active | Active |  |  |  |  |  | Active | Active | Active | 0.0003 | 2.7 | Activity (Mus musculus [27]): >90%; Activity (Mus musculus [28]): Active; Activity (Mus musculus [11]): Dose-dependent effect; Activity (Mus musculus [29]): Active; fold change (FC) [16]: 0.32; Activity (Mus musculus [30]): Active; Activity (Rattus norvegicus [31]): Active; Activity (Mus musculus [32]): Active; Activity (Rattus norvegicus [21]): Active; Activity (Mus musculus [33]): Active; Activity (Rattus norvegicus [34]): Active
5 | CCN1CCC[C@@H]2c3ccc(O)c(O)c3CC[C@@H]21 (relative stereo) | inactive | Active | Active |  | inactive | Active | inactive | Active | inactive | Active |  |  |  | 0.053 | 
6 | Oc1ccc2c(c1O)CC[C@H]1NCCC[C@H]21 (relative stereo) | inactive | inactive | inactive | Active |  | Active | inactive | Active | inactive | Active |  |  | 0.0007 | 4.5 | Activity (Rattus norvegicus [35]): Active
7 | CN1CCc2cccc3c2[C@H]1Cc1ccc(O)c(O)c1-3 [APOMORPHINE HYDROCHLORIDE] |  |  |  |  |  |  |  |  |  |  |  |  |  |  | ED50 (Canis familiaris [36]): 0.14 µmol/kg; ED50 [37]: 0.77 µmol/kg
8 | Oc1ccc2c(c1O)CC[C@@H]1NCCC[C@H]21 (relative stereo) | inactive | inactive | inactive | inactive | inactive | Active | inactive | Active | inactive | inactive |  |  | 0.027 | 0.024 | 
9 | CN1CCc2cccc3c2[C@H]1Cc1ccc(O)c(O)c1-3 [APOMORPHINE] |  |  |  |  |  |  |  |  |  |  |  |  | 0.019 |  | 
10 | NCCc1ccc(O)c(O)c1 |  | Active | Active |  |  |  |  |  |  |  | Active | Active |  |  | Activity (Rattus norvegicus [20]): inactive
